Measured values: ChEMBL document CHEMBL1156295, “In vitro and in vivo photocytotoxicity of boron dipyrromethene derivatives for photodynamic therapy” (J Med Chem, 2010)
Activity calls are given as the source filed them. The rule behind the calls is not given here.

Tests used:
HSC-2 [1] = assay: Induction of apoptosis in human HSC2 cells irradiated with 4.1 J/cm^2 broad spectrum light assessed as viable cells at 0.5 uM after 24 hrs of irradiation by annexin V-FITC staining; assay type: functional; details: HSC-2, light or radiation study, read-out: Activity
Summary of the method: (§1)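 HSC-2 cells at 50% confluency in dishes, treated 2 h, then irradiated (4.1 J/cm2 broad spectrum) or kept dark. At intervals, floating and trypsinized cells pooled, washed in cold PBS, resuspended at 1 × 10^6 cells/mL in binding buffer. Stained 15 min in the dark at room temperature with annexin V-FITC and propidium iodide. 1 × 10^4 cells read by flow cytometry (FL1, FL3).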

HSC-2 [2] = assay: Induction of apoptosis in human HSC2 cells in dark assessed as viable cells at 0.5 uM after 4 hrs of irradiation by annexin V-FITC staining; assay type: functional; details: HSC-2, light or radiation study, read-out: Activity; summary of the method: as §1
HSC-2 [3] = assay: Induction of apoptosis in human HSC2 cells in dark assessed as apoptotic cells at 0.5 uM after 24 hrs by annexin V-FITC staining; assay type: functional; summary of the method: as §1
Gallus gallus [4] = species on record: Gallus gallus; assay: Antiangiogenic activity against chicken chorioallantoic membrane irradiated with 20 to 40 J/cm^2 assessed as induction of vascular occlusion at 3.5 to 7 nmol/embryo; assay type: functional, tissue-based
Summary of the method: (§2)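 Fertilized chicken eggs incubated at 37 °C, 65% humidity. On EDD-9, single iv bolus into the main CAM vessel in cremophor EL 5%, EtOH 5% in saline. One minute later, a 0.02 cm2 site with 5–100 μm vessels irradiated at 510–560 nm, 40 mW/cm2 (or left dark). After 24 h, FITC-dextran/Indian ink angiography and damage scoring per Lange et al.; at least 10 embryos, mean ± SEM.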

Gallus gallus [5] = species on record: Gallus gallus; assay: Antiangiogenic activity against chicken chorioallantoic membrane in dark assessed as induction of vascular occlusion at 3.5 to 7 nmol/embryo; assay type: functional, tissue-based; summary of the method: as §2
[6] = Cellular uptake in human HSC2 cells assessed as intracellular localization in to nuclear membrane at 100 nM by spinning disk confocal microscopy; assay type: ADME, cell-based; details: hsc-2, 0.1 µM
Summary of the method: (§3)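 HSC-2 cells grown on glass coverslips, co-incubated at room temperature for 15–30 min with compound plus probe: ER-Tracker 100 nM, LysoTracker 500 nM or Rh123 100 nM. Rinsed in PBS. XY sections at 0.2 μm imaged; excitation 330–385 nm for ER/Lyso probes, 460–490 nm for Rh123, 520–550 nm for photosensitizer.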

[7] = Cellular uptake in human HSC2 cells assessed as intracellular localization in to cytoplasmic membrane at 100 nM by spinning disk confocal microscopy; assay type: ADME, cell-based; details: hsc-2, 0.1 µM; summary of the method: as §3
HL-60 = assay: Phototoxicity against human HL60 cells irradiated with 4.1 J/cm^2 broad spectrum light treated 2 hrs before irradiation measured after 24 hrs by MTT assay; assay type: functional, cell-based; details: HL-60, light or radiation study
Summary of the method: (§4)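 HL60 at 15000 cells/well; HSC-2 and HK1 at 3000 cells/well, adhered overnight; phenol-red-free medium with 10% FBS. Compound tested at 0.001–100.0 μM from DMSO stock; controls 0.01% DMSO. After 2 h, irradiated with broad-spectrum light at 6.8 mW/cm2, or dark. After 24 h, MTT 4 h at 37 °C, formazan in DMSO, A570. Three determinations, mean ± SD.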

HSC-2 [8] = assay: Cytotoxicity against human HSC2 cells after 24 hrs by MTT assay; assay type: functional, cell-based; details: HSC-2, 24 h; summary of the method: as §4
[9] = Cellular uptake in human HSC2 cells assessed as intracellular localization in to mitochondria labeled with rhodamine 123 dye at 100 nM by spinning disk confocal microscopy; assay type: ADME; details: hsc-2, 0.1 µM; summary of the method: as §3
[10] = Cellular uptake in human HSC2 cells assessed as intracellular localization in to endoplasmic reticulum labeled with ER-tracker blue-white DPX dye at 100 nM by spinning disk confocal microscopy; assay type: ADME, cell-based; details: hsc-2, 0.1 µM; summary of the method: as §3
[11] = Cellular uptake in human HSC2 cells assessed as intracellular localization in to lysosome labeled with lyso-tracker DND22 dye at 100 nM by spinning disk confocal microscopy; assay type: ADME, cell-based; details: hsc-2, 0.1 µM; summary of the method: as §3
HSC-2 [12] = assay: Cell cycle arrest in human HSC2 cells irradiated with 4.1 J/cm^2 broad spectrum light assessed as accumulation at G2/M phase at 0.25 uM after 2 hrs by flow cytometry relative to control; assay type: functional
Summary of the method: (§5)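 HSC-2 cells given compound for 2 h, then irradiated with broad-spectrum light (or kept dark). Floating plus trypsinized adherent cells collected at set times after irradiation. Fixed in 70% ice-cold ethanol overnight at 4 °C, then stained 30 min with 20 μg/mL RNase A and 1 μM SYTOX Green. 1 × 10^4 cells read by flow cytometry (488 nm laser, FL1 530/30).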

HSC-2 [13] = assay: Cell cycle arrest in human HSC2 cells irradiated with 4.1 J/cm^2 broad spectrum light assessed as accumulation at G2/M phase at 0.25 uM after 6 hrs by flow cytometry relative to control; assay type: functional; summary of the method: as §5
HSC-2 [14] = assay: Cell cycle arrest in human HSC2 cells irradiated with 4.1 J/cm^2 broad spectrum light assessed as accumulation at G2/M phase at 0.25 uM after 8 hrs by flow cytometry relative to control; assay type: functional; summary of the method: as §5
HSC-2 [15] = assay: Cell cycle arrest in human HSC2 cells irradiated with 4.1 J/cm^2 broad spectrum light assessed as accumulation at G2/M phase at 0.25 uM after 12 hrs by flow cytometry relative to control; assay type: functional; summary of the method: as §5
HSC-2 [16] = assay: Cell cycle arrest in human HSC2 cells irradiated with 4.1 J/cm^2 broad spectrum light assessed as accumulation at G1 phase at 0.25 uM after 4 hrs by flow cytometry relative to control; assay type: functional; summary of the method: as §5
HSC-2 [17] = assay: Cell cycle arrest in human HSC2 cells irradiated with 4.1 J/cm^2 broad spectrum light assessed as accumulation at G1 phase at 0.25 uM after 6 hrs by flow cytometry relative to control; assay type: functional; summary of the method: as §5
HSC-2 [18] = assay: Cell cycle arrest in human HSC2 cells in dark assessed as accumulation at G1 phase at 0.25 uM after 12 hrs by flow cytometry relative to control; assay type: functional; summary of the method: as §5
HSC-2 [19] = assay: Cell cycle arrest in human HSC2 cells irradiated with 4.1 J/cm^2 broad spectrum light assessed as accumulation at sub-G1 phase at 0.25 uM after 4 hrs by flow cytometry relative to control; assay type: functional; summary of the method: as §5
HSC-2 [20] = assay: Cell cycle arrest in human HSC2 cells irradiated with 4.1 J/cm^2 broad spectrum light assessed as accumulation at sub-G1 phase at 0.25 uM after 6 hrs by flow cytometry relative to control; assay type: functional; summary of the method: as §5
HSC-2 [21] = assay: Cell cycle arrest in human HSC2 cells irradiated with 4.1 J/cm^2 broad spectrum light assessed as accumulation at sub-G1 phase at 0.25 uM after 8 hrs by flow cytometry relative to control; assay type: functional; summary of the method: as §5
HSC-2 [22] = assay: Cell cycle arrest in human HSC2 cells irradiated with 4.1 J/cm^2 broad spectrum light assessed as accumulation at sub-G1 phase at 0.25 uM after 12 hrs by flow cytometry relative to control; assay type: functional; summary of the method: as §5
HSC-2 [23] = assay: Induction of apoptosis in human HSC2 cells irradiated with 4.1 J/cm^2 broad spectrum light assessed as viable cells at 0.5 uM after 12 hrs of irradiation by annexin V-FITC staining; assay type: functional; details: HSC-2, light or radiation study, read-out: Activity; summary of the method: as §1
HSC-2 [24] = assay: Induction of apoptosis in human HSC2 cells irradiated with 4.1 J/cm^2 broad spectrum light assessed as apoptotic cells at 0.5 uM after 12 hrs of irradiation by annexin V-FITC staining; assay type: functional; summary of the method: as §1
HSC-2 [25] = assay: Induction of apoptosis in human HSC2 cells irradiated with 4.1 J/cm^2 broad spectrum light assessed as viable cells at 0.5 uM after 16 hrs of irradiation by annexin V-FITC staining; assay type: functional; details: HSC-2, light or radiation study, read-out: Activity; summary of the method: as §1

Compound: CC1=C(I)C(C)=[N+]2C1=C(CCC(=O)O)c1c(C)c(I)c(C)n1[B-]2(F)F
- viability at 0.5 µM (HSC-2 [1]): 10.1%
- viability at 0.5 µM (HSC-2 [2]): 97%
- Activity (HSC-2 [3]): 3%
- Activity (Gallus gallus [4]): Active
- Activity (Gallus gallus [5]): inactive
- Activity [6]: Not Active
- Activity [7]: Not Active
- IC50 (HL-60): 45 nM
- IC50 (HSC-2 [8]): > 100000 nM
- Drug uptake [9]: Active
- Drug uptake [10]: Active
- Drug uptake [11]: Active
- Activity (HSC-2 [12]): 39.8%
- Activity (HSC-2 [13]): 55.5%
- Activity (HSC-2 [14]): 48.8%
- Activity (HSC-2 [15]): 26%
- Activity (HSC-2 [16]): 33.8%
- Activity (HSC-2 [17]): 26.4%
- Activity (HSC-2 [18]): 55.2%
- Activity (HSC-2 [19]): 3.7%
- Activity (HSC-2 [20]): 3.9%
- Activity (HSC-2 [21]): 4.4%
- Activity (HSC-2 [22]): 10.6%
- viability at 0.5 µM (HSC-2 [23]): 79.3%
- Activity (HSC-2 [24]): 20.7%
- viability at 0.5 µM (HSC-2 [25]): 52.6%
